Data set [1] is filed under the species Rattus norvegicus. The data set is described as follows: Percent of maximal contractile response to compound in rat thoracic aorta strips in the presence of PBZ and CIR.
The species entered for data set [2] is Rattus norvegicus. The data set is described as follows: Concentration that produces 50% of the maximal response to compound without phenoxybenzamine pretreatment on rat thoracic aorta strips. The format is functional. The method in brief:
(§1)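 Helically cut thoracic aorta strips from male Sprague-Dawley rats (300–450 g) in a 10-mL water-jacketed bath of physiological salt solution. After 1 h equilibration, strips were primed with 10^-8 M phenylephrine, and a phenylephrine curve (10^-9 to 3×10^-5 M) was run. Cumulative analog curves were read 20–30 min after each addition. Emax is given relative to the 30 μM phenylephrine maximum. Mean ± SEM, n = 4–7.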

The species entered for data set [3] is Rattus norvegicus. The data set is described as follows: Percent of maximal contractile response to compound in rat thoracic aorta strips in the presence of nifedipine. The method in brief: (§2)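 Aortic strips were pretreated with nifedipine 10^-6 M for 60 min. The stock was 0.01 M in EtOH, diluted in 0.01 M sodium phosphate, pH 7.4. Cumulative analog curves followed, read 35–45 min after each addition. Emax is expressed relative to the compound alone. Mean ± SEM, n = 3–4; paired comparison.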

For data set [4], the species on record is Rattus norvegicus. The data set is described as follows: Concentration that produces 50% of the maximal response to compound in rat thoracic aorta strips in the presence of PBZ and CIR. The format is functional.
The species named for data set [5] is Rattus norvegicus. The data set is described as follows: Concentration that produces 50% of the maximal response to compound in rat thoracic aorta strips in the presence of PBZ and IDA. It is filed as functional. The method in brief:
(§3)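 Rat aortic strips were given PBZ for 20 min, then washed out and exposed to idazoxan for 60 min before cumulative analog curves (3×10^-8–10^-4 M). Readings were taken 35–45 min after each addition. Response is expressed as % of the 30 μM phenylephrine maximum. Mean ± SEM, n = 3–4.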

The species entered for data set [6] is Rattus norvegicus. The data set is described as follows: Concentration that produces 50% of the maximal response to compound in rat thoracic aorta strips in the presence of nifedipine. It is filed as functional. Put shortly:
as §2

The species entered for data set [7] is Rattus norvegicus. The data set is described as follows: Percent of maximal contractile response to compound in rat thoracic aorta strips. The method in brief: as §1
Data set [8] is filed under the species Rattus norvegicus. The data set is described as follows: Concentration that produces 50% of the maximal response to compound with phenoxybenzamine pretreatment on rat thoracic aorta strips. It is filed as functional. Put shortly: (§4)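 Rat aortic strips (male Sprague-Dawley) were pretreated with phenoxybenzamine 3×10^-6 M for 20 min and washed before cumulative analog curves were run. Responses were taken 20–30 min after each addition. Maximal contraction is expressed relative to 30 μM phenylephrine, obtained before pretreatment. Mean ± SEM, n = 4–7; Student's t test against the untreated control.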

For data set [9], the species on record is Rattus norvegicus. The data set is described as follows: Percent of maximal contractile response to compound in rat thoracic aorta strips in the presence of PBZ and IDA. The method in brief:
as §3

For data set [10], the species on record is Rattus norvegicus. As to the kind of experiment: Percent of maximal contractile response to compound with phenoxybenzamine pretreatment on rat thoracic aorta strips. The method in brief:
as §4

The species named for data set [11] is Rattus norvegicus. As to the kind of experiment: Concentration that produces 50% of the maximal response to compound in rat thoracic aorta strips. The format is functional. The method in brief: as §1
The species named for data set [12] is Rattus norvegicus. The data set is described as follows: Percent of maximal contractile response to compound without phenoxybenzamine pretreatment on rat thoracic aorta strips. The method in brief:
as §1

The species entered for data set [13] is Rattus norvegicus. The data set is described as follows: Percent of maximal contractile response to compound in rat thoracic aorta strips v.
For data set [14], the species on record is Rattus norvegicus. As to the kind of experiment: Concentration that produces 50% of the maximal response to compound in rat thoracic aorta strips in the presence of PBZ and IDA.
The species named for data set [15] is Rattus norvegicus. The data set is described as follows: Percent of maximal contractile response to compound in rat thoracic aorta strips in the presence of PBZ and IDA at 1 uM. Put shortly: (§5)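 Strips were exposed to 30 nM PBZ for 20 min, washed out, then held in idazoxan for 1 h: 0.1 μM or 1 μM. Analog-induced contractions were read 20–30 min after addition and expressed against the 30 μM phenylephrine maximum obtained before treatment.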

For data set [16], the species on record is Rattus norvegicus. The data set is described as follows: Concentration that produces 50% of the maximal response to compound in rat thoracic aorta strips in the presence of PBZ and IDA at 0.1 uM. It is filed as functional. Put shortly: as §5
For data set [17], the species on record is Rattus norvegicus. The data set is described as follows: Percent of maximal contractile response to compound in rat thoracic aorta strips in the presence of calcium deficient buffer. Put shortly: (§6)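 Cumulative analog concentration-response curves were run on rat thoracic aorta strips in calcium-deficient PSS. Responses were read 35–45 min after each addition. Emax is relative to the maximal contraction of the compound alone in normal PSS. Mean ± SEM, n = 3–4; paired t test.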

The species named for data set [18] is Rattus norvegicus. As to the kind of experiment: Concentration that produces 50% of the maximal response to compound in rat thoracic aorta strips in the presence of verapamil. It is filed as functional. The method in brief: (§7)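 Verapamil was given for 60 min before cumulative analog curves on rat aortic strips; the methods give 10^-5 M and the table footnote gives 10^-6 M. Responses were read 35–45 min after each addition. Emax is relative to the compound's own maximal contraction without verapamil. Mean ± SEM, n = 3–4.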

The species named for data set [19] is Rattus norvegicus. The data set is described as follows: Concentration that produces 50% of the maximal response to compound in rat thoracic aorta strips in the presence of calcium deficient buffer. It is filed as functional. Put shortly: as §6
Data set [20] is filed under the species Rattus norvegicus. As to the kind of experiment: Percent of maximal contractile response to compound in rat thoracic aorta strips in the presence of verapamil. The method in brief:
as §7

The species named for data set [21] is Rattus norvegicus. The data set is described as follows: Percent of maximal contractile response to compound in rat thoracic aorta strips in the presence of PBZ and IDA at 0.1 uM. Put shortly: as §5
The species entered for data set [22] is Rattus norvegicus. As to the kind of experiment: Concentration that produces 50% of the maximal response to compound in rat thoracic aorta strips in the presence of PBZ and IDA at 1 uM. The format is functional. The method in brief: as §5
For data set [23], the species on record is Rattus norvegicus. The data set is described as follows: Percent of maximal contractile response to compound in rat thoracic aorta strips presence of PBZ and CIR.
Where [24] appears, read: Rattus norvegicus, Thoracic aorta, read-out: Emax.
Setting [25] is: Rattus norvegicus, Thoracic aorta.

“And” between values parts separate entries of the source, which are not always exact repeats. Equal entries are not always repeated.

Consider `S=C=Nc1ccc(Cc2ncc[nH]2)cc1`, for which the Emax in the data set listed under Rattus norvegicus [1] came to 102%; in the data set filed under Rattus norvegicus [3], 35%; in the data set filed under Rattus norvegicus [7] (setting [24]) it was 100%; in the data set listed under Rattus norvegicus [9], 79%; in the data set filed under Rattus norvegicus [10], 68%; in the data set filed under Rattus norvegicus [12], 70%. In addition, the half-maximal effective concentration (EC50) in the data set listed under Rattus norvegicus [2] stood at 31 µM; in the data set filed under Rattus norvegicus [4] it was 25.5 µM; in the data set listed under Rattus norvegicus [5], 40.9 µM; in the data set filed under Rattus norvegicus [6], 38.9 µM; in the data set listed under Rattus norvegicus [8] it was 36 µM; in the data set filed under Rattus norvegicus [11] (setting [25]) it was 28.6 µM.
As for `S=C=Nc1ccc(CC2=NCCN2)cc1I`, the EC50 came to 10 µM in the data set listed under Rattus norvegicus [2] and 58 µM in the data set filed under Rattus norvegicus [8]. The maximal response (Emax) came out at 28% in the data set filed under Rattus norvegicus [10] and 31% in the data set filed under Rattus norvegicus [12].
`O=C(CCl)Nc1ccc(CC2=NCCN2)cc1`: the results for the concentration giving a half-maximal response (EC50) in the data set listed under Rattus norvegicus [2] and in the data set filed under Rattus norvegicus [8] were 116 µM and 129 µM, respectively. The maximal response (Emax) was 32% in the data set filed under Rattus norvegicus [10] and 41% in the data set listed under Rattus norvegicus [12].
Turning to `Cc1ccc(CC2=NCCN2)cc1`, in the data set filed under Rattus norvegicus [2], the EC50 was 57 µM. In addition, the maximal effect (Emax) was determined as 5% in the data set listed under Rattus norvegicus [10] and 14% in the data set filed under Rattus norvegicus [12].
With `S=C=Nc1ccc(OCC2=NCCN2)cc1`, the Emax in the data set listed under Rattus norvegicus [13] stood at 110%; in the data set listed under Rattus norvegicus [1] it was 117%; in the data set listed under Rattus norvegicus [3], 11%; in the data set filed under Rattus norvegicus [7] (setting [24]), 100%; in the data set listed under Rattus norvegicus [10] it was 117%; in the data set filed under Rattus norvegicus [12] it was 108%. The EC50 in the data set filed under Rattus norvegicus [14] worked out at 16.1 µM; in the data set filed under Rattus norvegicus [2] it was 69 µM; in the data set filed under Rattus norvegicus [4] it was 16.4 µM; in the data set listed under Rattus norvegicus [6], 52.1 µM; in the data set listed under Rattus norvegicus [8], 47 µM; in the data set filed under Rattus norvegicus [11] (setting [25]), 17.2 µM.
Regarding `O=C(CI)Nc1ccc(CC2=NCCN2)cc1`, in the data set listed under Rattus norvegicus [2], the EC50 was found to be 47 µM. Besides, the maximal effect (Emax) in the data set listed under Rattus norvegicus [10] was determined as 13%; in the data set filed under Rattus norvegicus [12], 25%.
With `CN(C)CCc1ccc(N=C=S)cc1`, the EC50 in the data set filed under Rattus norvegicus [2] was 41 µM; in the data set filed under Rattus norvegicus [6], 48.5 µM; in the data set listed under Rattus norvegicus [8], 33 µM; in the data set filed under Rattus norvegicus [11], 16.9 µM and 16.3 µM; in the data set listed under Rattus norvegicus [11] (setting [25]), 16.8 µM. Further, the Emax is 29% in the data set listed under Rattus norvegicus [3]; 100% in the data set filed under Rattus norvegicus [7] (setting [24]); 91% and 94% in the data set listed under Rattus norvegicus [7] (rat, in vitro); 113% in the data set filed under Rattus norvegicus [10]; 98% in the data set listed under Rattus norvegicus [12].
Turning to `Nc1ccc(CC2=NCCN2)cc1`, the results for the EC50 in the data set filed under Rattus norvegicus [2] and in the data set filed under Rattus norvegicus [8] were 3 µM and 31 µM, respectively. Besides, the maximum response (Emax) stood at 9% in the data set filed under Rattus norvegicus [10] and 69% in the data set filed under Rattus norvegicus [12].
As for `S=C=Nc1ccc(CCC2=NCCN2)cc1`, the Emax in the data set filed under Rattus norvegicus [1] worked out at 100%; in the data set listed under Rattus norvegicus [3] it was 21%; in the data set listed under Rattus norvegicus [7] (setting [24]), 100%; in the data set listed under Rattus norvegicus [9], 114%; in the data set listed under Rattus norvegicus [10], 102%; in the data set filed under Rattus norvegicus [12], 107%. The half-maximal effective concentration (EC50) in the data set listed under Rattus norvegicus [2] stood at 29 µM; in the data set filed under Rattus norvegicus [4], 14.9 µM; in the data set listed under Rattus norvegicus [5], 18.1 µM; in the data set listed under Rattus norvegicus [6] it was 67 µM; in the data set filed under Rattus norvegicus [8] it was 29 µM; in the data set listed under Rattus norvegicus [11] (setting [25]), 18.3 µM.
In the case of `S=C=Nc1ccc(CC2=NCCN2)cc1`, the Emax in the data set filed under Rattus norvegicus [15] came out at 105%; in the data set listed under Rattus norvegicus [3], 42%; in the data set filed under Rattus norvegicus [17] it was 34%; in the data set listed under Rattus norvegicus [20], 48%; in the data set listed under Rattus norvegicus [21], 104%; in the data set listed under Rattus norvegicus [7] (setting [24]), 100%. In addition, the maximal effect (Emax) in the data set listed under Rattus norvegicus [7] (rat, in vitro) was 100%; in the data set filed under Rattus norvegicus [23], 94%; in the data set filed under Rattus norvegicus [10], 100%; in the data set filed under Rattus norvegicus [12], 118%. In addition, the EC50 came to 54 µM in the data set filed under Rattus norvegicus [16]; 48 µM in the data set filed under Rattus norvegicus [2]; 21.4 µM in the data set filed under Rattus norvegicus [18]; 43 µM in the data set listed under Rattus norvegicus [4]; 12.7 µM in the data set filed under Rattus norvegicus [19]; 19.8 µM in the data set listed under Rattus norvegicus [6]. Further, the EC50 in the data set filed under Rattus norvegicus [22] was 54 µM; in the data set filed under Rattus norvegicus [8] it was 52 µM; in the data set listed under Rattus norvegicus [11], 45 µM and 5.8 µM.

Source of the values: ChEMBL document CHEMBL1127547, “Synthesis and biological activities of a new set of irreversibly acting 2-(4'-isothiocyanatobenzyl)imidazoline analogs in rat thoracic aorta” (J Med Chem, 1994).
